# How the values were obtained:
# MS2 coat protein [1] = test: apparent Kd, MS2 coat protein; higher = weaker binding; RNA-MaP array
# How it was run: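 For each design, the apparent Kd is the median of binding-curve fits across its clusters. Designs measured on fewer than 10 clusters were dropped. The RNAs were transcribed from sequenced DNA templates on an Illumina sequencing chip and incubated at room temperature, with or without input ligand, with fluorescently labeled MS2 coat protein at 1.5 nM to 3 μM.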
# MS2 coat protein [2] = test: apparent Kd, MS2 coat protein; higher = weaker binding; RNA-MaP array; FMN 200 µM where present
# How it was run: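 SNAP-549-labelled MS2 coat protein, doubled from 0.7 or 1.5 nM to 3 µM, was titrated over designs transcribed by stalled E. coli RNA polymerase on Illumina sequencing-chip clusters. Titrations were run without and then with constant ligand in 100 mM Tris-HCl pH 7.5, 80 mM KCl, 4 mM MgCl2, BSA, DTT, yeast tRNA and Tween-20. The apparent Kd is the median of filtered per-cluster fits to green signal normalised to red-channel RNA signal and control-cluster median Fmax.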
# [3] = designed as: OFF switch for flavin mononucleotide, no ligand
# [4] = ligand present: flavin mononucleotide, designed as: OFF switch for flavin mononucleotide
# [5] = designed as: OFF switch for tryptophan, no ligand
# [6] = ligand present: tryptophan, designed as: OFF switch for tryptophan
# [7] = designed as: OFF switch for theophylline, no ligand
# [8] = ligand present: theophylline, designed as: OFF switch for theophylline
# [9] = designed as: ON switch for flavin mononucleotide, no ligand
# [10] = ligand present: flavin mononucleotide, designed as: ON switch for flavin mononucleotide
# [11] = designed as: ON switch for theophylline, no ligand
# [12] = ligand present: theophylline, designed as: ON switch for theophylline
sequence,measurement,setting,value
GAGUGGUAAGGAUAUAAUACGAAUACGGUGAAACCCGGCGUUUAGAAGGUACAUGAGGAUCACCCAUGUGAUUA,apparent Kd,MS2 coat protein [1]; [3],13.2 nM
same,apparent Kd,MS2 coat protein [1]; [4],13.8 nM
GGUUGAUGGUCGGCCGCCACUGUUGGUGCCAUGAGUUAAGUAUAGCACAUGAGGAUCACCCAUGUCAGGACCGGGACUCUACCCG,apparent Kd,MS2 coat protein [1]; [5],14.6 nM
same,apparent Kd,MS2 coat protein [1]; [6],18.1 nM
CUGCCACAGAUAGAUACCAGAGGCGUGCAAGCUACAGCUCACAUGAGGAUCACCCAUGUUCUCCCUUGGCAGCUACGGUGUAAGG,apparent Kd,MS2 coat protein [1]; [7],16.6 nM
same,apparent Kd,MS2 coat protein [1]; [8],17.4 nM
AACGACAUGAGGAUCACCCAUGUAUACGACCGAAGUGUACGGUAGGAUAUCGACAGCAUAGAUAACGAGAAGGACCCUUUUGGA,apparent Kd,MS2 coat protein [1]; [9],18.1 nM
same,apparent Kd,MS2 coat protein [1]; [10],11.8 nM
UGGUGCCCUGUAUACAUUGUAAUCCUAAUGCGAGGACCGGUACGGCCGCCACUCGUUGCGGAACAUGAGGAUCACCCAUGUAACA,apparent Kd,MS2 coat protein [1]; [5],18.3 nM
same,apparent Kd,MS2 coat protein [1]; [6],16.6 nM
GAUUGACAUGAGGAUCACCCAUGUAGCGUAUGGUGACUUCUGAAGGAUAUUAAUGCAGUGGCGGUUAAGAAGGUCAGCUAAUCG,apparent Kd,MS2 coat protein [1]; [3],45.7 nM
same,apparent Kd,MS2 coat protein [1]; [4],35 nM
AGAGAAAAGUAACAUGAGGAUCACCCAUGUAUCCCACGAGUCAGAAGGAGCGGGUUGAUACGAGGCUAGGAUAUGAAGAGUCAU,apparent Kd,MS2 coat protein [1]; [9],153 nM
same,apparent Kd,MS2 coat protein [1]; [10],98.7 nM
CCUUAGAUACAUGAGGAUCACCCAUGUCACCAGCAACCUGACGAGGAUAUAUAGGCCAAAUAACUAUAGAAGGCGUUGACCCAA,apparent Kd,MS2 coat protein [1]; [9],20.5 nM
same,apparent Kd,MS2 coat protein [1]; [10],12.4 nM
GAAUACGUCAUGAUGAACAUGAGGAUCACCCAUGUAGUGCCUUAGGAUAUGCUACGAUUACUGCCGCAGAAGGAAGUGCAAGAA,apparent Kd,MS2 coat protein [1]; [9],44.1 nM
same,apparent Kd,MS2 coat protein [1]; [10],28.4 nM
CCUAUUCCUACGGAUACCAGACGAUCCGUGGCGUGUGUGAACAUGAGGAUCACCCAUGUAGUCCCUUGGCAGCCGAUGCGGGUAA,apparent Kd,MS2 coat protein [1]; [7],34.3 nM
same,apparent Kd,MS2 coat protein [1]; [8],132 nM
GUAUGUGGUGAGGAUAUCCACCCGCGGGUAUAUGGAGAAGGCACUACAUGAGGAUCACCCAUGUUAACUUGCCA,apparent Kd,MS2 coat protein [1]; [3],10.1 nM
same,apparent Kd,MS2 coat protein [1]; [4],31.8 nM
GAUAGUCCCAAGGAUAUGUGGGUUUUAUCUUCUACAGAAGGUGGGACAUGAGGAUCACCCAUGUUGCGGCGAGG,apparent Kd,MS2 coat protein [1]; [3],26.8 nM
same,apparent Kd,MS2 coat protein [1]; [4],261 nM
ACUGGACAUGAGGAUCACCCAUGUGGCGAUACCAGUUUCAGCGGGAACCCUUGGCAGCGCGGUGCCGGCCAUAGAAGUUCUGGGA,apparent Kd,MS2 coat protein [1]; [11],51.4 nM
same,apparent Kd,MS2 coat protein [1]; [12],60.1 nM
AAAUAAUCUAGUCCACAAUGUGACUCAGAUACCAGUGCAAAGCUACACCCUUGGCAGCUGGUUACAUGAGGAUCACCCAUGUCGU,apparent Kd,MS2 coat protein [1]; [7],47.6 nM
same,apparent Kd,MS2 coat protein [1]; [8],116 nM
UUGAUAGCAGGAUAUACAUGAGGAUCACCCAUGUACAGGCAAAAGGGAACUGACCCACGUAGAAGGGCUUCGCA,apparent Kd,MS2 coat protein [1]; [3],10.8 nM
same,apparent Kd,MS2 coat protein [1]; [4],21 nM
AGCGUUGCAGAGAAGGCGGUAUGAGUUACGCUCUCACACAUGAGGAUCACCCAUGUAAUGACGUCCGAGGAUAUCUCACAACUC,apparent Kd,MS2 coat protein [1]; [3],5.47 nM
same,apparent Kd,MS2 coat protein [1]; [4],5.81 nM
UGUAUCUCGCAGAAGGCAGGUUAAGCAACAAACUGAGGAUAUGCGUAUACAUGAGGAUCACCCAUGUUCACUGAUCGCAAAUUC,apparent Kd,MS2 coat protein [1]; [3],14.8 nM
same,apparent Kd,MS2 coat protein [1]; [4],102 nM
UCGAUAAGAGGAUAUACGUGAUAGUUCUCCUCCCUAUGACUACAUGAGGAUCACCCAUGUAGAAGGCUUAACGG,apparent Kd,MS2 coat protein [1]; [3],6.31 nM
same,apparent Kd,MS2 coat protein [1]; [4],6.54 nM
UAUGUCGCCGAAGAUACCAGCCUGGCAAGCAACAUGAGGAUCACCCAUGUAAUUACUUAUGGCCCUUGGCAGCUUCAAAUAGAGC,apparent Kd,MS2 coat protein [1]; [11],11.4 nM
same,apparent Kd,MS2 coat protein [1]; [12],11.8 nM
CACCCUAAAGGAUAUACAGCAUAGAAAACGGGUAAGUCUAAACAUGAGGAUCACCCAUGUAGAAGGUUAGAAUU,apparent Kd,MS2 coat protein [1]; [3],14.8 nM
same,apparent Kd,MS2 coat protein [1]; [4],14.5 nM
GAUCAACAUGAGGAUCACCCAUGUUAGGAUAUCACACCGGAAAGUGAAAUGCUUUUCUUGAGAAGGAACAAGGC,apparent Kd,MS2 coat protein [1]; [3],7.91 nM
same,apparent Kd,MS2 coat protein [1]; [4],7.28 nM
GGUACCGCGGUGAGGAUAUCCUGCGUUUGGCAGCUGGAGAAGGCACAUGAGGAUCACCCAUGUAAAGAGAAUGC,apparent Kd,MS2 coat protein [1]; [3],10.5 nM
same,apparent Kd,MS2 coat protein [1]; [4],16.2 nM
AAGUCAGGAGGCGAUACCAGUUACGACAUGGCCAGUUACAUGAGGAUCACCCAUGUGCGGAACCCUUGGCAGCGCUUACAUCGCU,apparent Kd,MS2 coat protein [1]; [7],23.1 nM
same,apparent Kd,MS2 coat protein [1]; [8],165 nM
GAACAGCGGCAGAAGGACUCGCGAUUGUGUACGAACAUGAGGAUCACCCAUGUGUGAGUAUUCCAGUAGGAUAUGCGUUCUAUA,apparent Kd,MS2 coat protein [1]; [3],17.2 nM
same,apparent Kd,MS2 coat protein [1]; [4],12.1 nM
UGUCAGGUCCAUAACAUGAGGAUCACCCAUGUAAGGCAUGAGCAGGAUAUCAAAAGUCGUAAGACAGAGAAGGGCUAAAUGACC,apparent Kd,MS2 coat protein [1]; [3],7 nM
same,apparent Kd,MS2 coat protein [1]; [4],7.51 nM
GAGCUCCACAAGAAGGGCCGUUGCCCAUGGAAGGACGGCACAUGAGGAUCACCCAUGUUGGCAGGGCAGGAUAUUGCAUUUAUU,apparent Kd,MS2 coat protein [1]; [3],26 nM
same,apparent Kd,MS2 coat protein [1]; [4],82.8 nM
GGCGCGGCAGGAUAUGGAUGACGUGACAUGAGGAUCACCCAUGUGCUUAGAUCAUUCGUACCAGAAGGGCCCGCAG,apparent Kd,MS2 coat protein [1]; [3],4.29 nM
same,apparent Kd,MS2 coat protein [1]; [4],4.3 nM
UGCAAUGGGUGAGGAUAUACCCACACACAUGAGGAUCACCCAUGUUUCACAAAGGUGAUGACGCGGUAGAAGGCACAAUCCACU,apparent Kd,MS2 coat protein [1]; [9],268 nM
same,apparent Kd,MS2 coat protein [1]; [10],98.1 nM
GGUCCACAUGAGGAUCACCCAUGUAAGGAUAUCCUGUUUUCUGGUUUAGAGUCGCGAAGGAGAAGGUACAUUAA,apparent Kd,MS2 coat protein [1]; [3],22.5 nM
same,apparent Kd,MS2 coat protein [1]; [4],41.1 nM
AAAUGGGAGGUACGCACCACUACAUGAGGAUCACCCAUGUAUAGAAGGCAGGUCUGGACUCGUCCUGAGGAUAUAUGAUUUGAC,apparent Kd,MS2 coat protein [1]; [3],17.9 nM
same,apparent Kd,MS2 coat protein [1]; [4],16.5 nM
CAAUGGCAGUUGCAGGAUAUUCGGCCGGACACAUGAGGAUCACCCAUGUAGGUUCUCCCAUGGAUGAAGAAGGGCACAACAGAAAC,apparent Kd,MS2 coat protein [1]; [9],134 nM
same,apparent Kd,MS2 coat protein [1]; [10],66.4 nM
UAAAACAUGAGGAUCACCCAUGUAUUGAGUCGAGGACCGGUACGGCCGCCACUCGGCAAUAAUAACGACGCAUAGCAUGUAGGAA,apparent Kd,"MS2 coat protein [1]; designed as: ON switch for tryptophan, no ligand",12.7 nM
same,apparent Kd,"MS2 coat protein [1]; ligand present: tryptophan, designed as: ON switch for tryptophan",14.5 nM
ACGAGACGUCUGGAUACCAGCCCAGCGAUAAACAUGAGGAUCACCCAUGUCAAACCACCCGGCCCUUGGCAGCCACGUACCUCAC,apparent Kd,MS2 coat protein [1]; [11],14.5 nM
same,apparent Kd,MS2 coat protein [1]; [12],10 nM
AUACAACAUGAGGAUCACCCAUGUGCUUAAGUUAAAGGAUAUCUAGUGGAUUACAUGCGUAGAGAAGGUUAUUUUA,apparent Kd,MS2 coat protein [1]; [9],12.2 nM
same,apparent Kd,MS2 coat protein [1]; [10],8.55 nM
UUCAUGUGAGGAUAUAAAAGGAAGGUGGUAUCUAUCAACAAUUAGAAGGCACAUGAGGAUCACCCAUGUCUGAA,apparent Kd,MS2 coat protein [2]; [3],67 nM
same,apparent Kd,MS2 coat protein [2]; [4],60.9 nM
AUAUUAAUAGUAAGGAUAUGCGUGUAUGUAGUUAUGCAGAAGGUACAUGAGGAUCACCCAUGUAUUAAUGUGUA,apparent Kd,MS2 coat protein [2]; [3],14.2 nM
same,apparent Kd,MS2 coat protein [2]; [4],15.4 nM
UCAUGACAUGAGGAUCACCCAUGUCAGGAUAUCUACAGAACCUCAUGUAAAAAACUGUAGAGAAGGGAUAUGAA,apparent Kd,MS2 coat protein [2]; [3],22 nM
same,apparent Kd,MS2 coat protein [2]; [4],25 nM
AUGGACGUCGUAGGAUAUGUAGGAUUCUCGUACAUGAGGAUCACCCAUGUUGACGUCGAGGUCGGACAGAAGGGCGGUGUCUAU,apparent Kd,MS2 coat protein [2]; [9],20.9 nM
same,apparent Kd,MS2 coat protein [2]; [10],8.65 nM
UGCAGACGAGGAUAUAGAUUUAAGUACAUGAGGAUCACCCAUGUGCAUAUGUAUUUAGAUUUAGAAGGCGUCUGCA,apparent Kd,MS2 coat protein [2]; [3],482 nM
same,apparent Kd,MS2 coat protein [2]; [4],469 nM
UCAUUAUAAAUCCAUCAUAACUACAUGAGGAUCACCCAUGUGCAGGAUAUCGAUUAUUUUACUAACGAGAAGGGCAAAUACAGA,apparent Kd,MS2 coat protein [2]; [3],37.5 nM
same,apparent Kd,MS2 coat protein [2]; [4],72.4 nM
AGUGCGAUGGGAGGAUAUCAUGGUCUAAUUAAUAAAAGGAUCACAUGAGGAUCACCCAUGUGUCAUGAGAAGGCCCUCGAGACC,apparent Kd,MS2 coat protein [2]; [9],74.2 nM
same,apparent Kd,MS2 coat protein [2]; [10],11.2 nM
AAUAAGCAAGGAUAUACGACGCAGAGCGUCAGUGGGCGAUGACAUGAGGAUCACCCAUGUAGAAGGUGCACAUC,apparent Kd,MS2 coat protein [2]; [3],93.9 nM
same,apparent Kd,MS2 coat protein [2]; [4],208 nM
UGUAUGUAGGCAGGAUAUACAUGAAUAUAUAUGAUGUAGUAUGAUGUAACAUGAGGAUCACCCAUGUAGAAGGGCCAGUGUAUA,apparent Kd,MS2 coat protein [2]; [3],102 nM
same,apparent Kd,MS2 coat protein [2]; [4],164 nM
AUGCUUUAUGUAGGAUAUUCAAACAAAGAGAAUGGAGAAGGACAUGAGGAUCACCCAUGUAGAAUGAUGUUAGAUAUCAUAUAU,apparent Kd,MS2 coat protein [2]; [3],16.3 nM
same,apparent Kd,MS2 coat protein [2]; [4],14.4 nM
AUCAGCUCCUCAGGAUAUACGUCACUGCGUCAGCAGUGUGGUAAGAUCACAUGAGGAUCACCCAUGUAGAAGGGACGAGCUGAU,apparent Kd,MS2 coat protein [2]; [3],31.8 nM
same,apparent Kd,MS2 coat protein [2]; [4],140 nM

# — the EternaBench riboswitch data
